Laboratory results taken from ChEMBL document CHEMBL1155278, “3,4-Diaryl-isoxazoles and -imidazoles as potent dual inhibitors of p38alpha mitogen activated protein kinase and casein kinase 1delta” (J Med Chem, 2009).

How the values were obtained:
[1] = target: Calcium/calmodulin-dependent protein kinase type 1 (Homo sapiens) (UniProt Q14012); test: Inhibition of CAMK1 assessed as residual activity at 10 uM by Cherenkov counting relative to control in presence of 50 uM ATP
How it was run: (§1)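 Single-point profiling at 10 µM in a panel of 78 protein kinases. Kinase activity is expressed as a percentage relative to control assays without compound.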

[2] = target: T1, Eukaryotic elongation factor 2 kinase (Homo sapiens) (UniProt O00418); test: Inhibition of EF2K assessed as residual activity at 10 uM by Cherenkov counting relative to control in presence of 5 uM ATP; how it was run: as §1
T1 sequence (whole entry): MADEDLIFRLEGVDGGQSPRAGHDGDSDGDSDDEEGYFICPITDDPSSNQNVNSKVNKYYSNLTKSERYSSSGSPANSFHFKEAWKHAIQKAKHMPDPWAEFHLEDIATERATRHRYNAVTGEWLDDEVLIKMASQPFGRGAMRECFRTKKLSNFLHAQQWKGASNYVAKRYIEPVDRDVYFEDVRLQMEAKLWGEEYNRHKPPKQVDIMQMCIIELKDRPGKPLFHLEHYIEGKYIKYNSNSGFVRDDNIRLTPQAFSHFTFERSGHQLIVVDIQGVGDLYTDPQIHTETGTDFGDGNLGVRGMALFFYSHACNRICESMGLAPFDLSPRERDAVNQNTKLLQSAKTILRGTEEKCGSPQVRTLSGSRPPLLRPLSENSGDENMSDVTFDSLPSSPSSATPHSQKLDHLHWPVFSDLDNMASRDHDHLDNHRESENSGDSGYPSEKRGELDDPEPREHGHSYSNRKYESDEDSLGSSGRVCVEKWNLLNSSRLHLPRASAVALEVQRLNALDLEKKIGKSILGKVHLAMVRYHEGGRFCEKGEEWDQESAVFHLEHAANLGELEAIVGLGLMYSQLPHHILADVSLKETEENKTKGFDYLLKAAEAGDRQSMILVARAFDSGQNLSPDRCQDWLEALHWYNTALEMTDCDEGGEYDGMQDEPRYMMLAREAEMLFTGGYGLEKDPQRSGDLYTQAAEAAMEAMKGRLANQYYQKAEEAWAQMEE

[3] = target: T2, Serine/threonine-protein kinase D1 (Homo sapiens) (UniProt Q15139); test: Inhibition of PKD1 assessed as residual activity at 10 uM by Cherenkov counting relative to control in presence of 50 uM ATP
T2 sequence (whole entry): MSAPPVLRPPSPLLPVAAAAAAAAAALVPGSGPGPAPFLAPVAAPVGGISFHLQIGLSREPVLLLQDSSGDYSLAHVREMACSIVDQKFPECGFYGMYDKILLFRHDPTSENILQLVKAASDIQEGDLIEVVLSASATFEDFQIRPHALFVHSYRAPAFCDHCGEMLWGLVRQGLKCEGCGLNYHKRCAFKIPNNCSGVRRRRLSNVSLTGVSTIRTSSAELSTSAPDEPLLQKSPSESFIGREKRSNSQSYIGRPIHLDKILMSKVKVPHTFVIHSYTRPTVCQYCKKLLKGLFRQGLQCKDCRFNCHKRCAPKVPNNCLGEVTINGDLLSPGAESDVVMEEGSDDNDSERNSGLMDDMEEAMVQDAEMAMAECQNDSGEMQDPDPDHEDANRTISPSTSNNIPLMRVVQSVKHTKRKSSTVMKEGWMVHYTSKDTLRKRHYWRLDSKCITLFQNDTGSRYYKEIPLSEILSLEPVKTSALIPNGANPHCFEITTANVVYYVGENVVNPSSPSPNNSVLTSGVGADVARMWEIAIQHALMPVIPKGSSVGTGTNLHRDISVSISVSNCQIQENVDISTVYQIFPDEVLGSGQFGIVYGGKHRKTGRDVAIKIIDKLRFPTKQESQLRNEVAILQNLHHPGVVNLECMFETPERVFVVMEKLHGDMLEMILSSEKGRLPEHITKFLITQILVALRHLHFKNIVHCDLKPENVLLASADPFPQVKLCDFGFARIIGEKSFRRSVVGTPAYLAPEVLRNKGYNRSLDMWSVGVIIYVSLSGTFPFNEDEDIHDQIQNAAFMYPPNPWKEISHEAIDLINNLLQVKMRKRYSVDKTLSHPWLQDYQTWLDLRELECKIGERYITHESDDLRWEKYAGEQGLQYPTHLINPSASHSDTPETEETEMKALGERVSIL
How it was run: (§2)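 Single-concentration profiling at 10 μM in a 78-kinase panel. Kinase activity is expressed as a percentage of control assays run without compound.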

[4] = target: Cyclin-dependent kinase 2/cyclin A (Homo sapiens) (UniProt P24941+P20248+P78396); test: Inhibition of CDK2/cyclin A assessed as residual activity at 10 uM by Cherenkov counting relative to control in presence of 20 uM ATP; format: protein-complex assay; how it was run: as §1
[5] = target: Tyrosine-protein kinase SYK (Homo sapiens) (UniProt P43405); test: Inhibition of SYK assessed as residual activity at 10 uM by Cherenkov counting relative to control in presence of 20 uM ATP; how it was run: as §2
[6] = target: Serine/threonine-protein kinase pim-3 (Homo sapiens) (UniProt Q86V86); test: Inhibition of PIM3 assessed as residual activity at 10 uM by Cherenkov counting relative to control in presence of 20 uM ATP
[7] = target: RAC-alpha serine/threonine-protein kinase (Homo sapiens) (UniProt P31749); test: Inhibition of PKBalpha assessed as residual activity at 10 uM by Cherenkov counting relative to control in presence of 5 uM ATP; how it was run: as §2
Chain of RAC-alpha serine/threonine-protein kinase (Homo sapiens) (P31749 whole entry): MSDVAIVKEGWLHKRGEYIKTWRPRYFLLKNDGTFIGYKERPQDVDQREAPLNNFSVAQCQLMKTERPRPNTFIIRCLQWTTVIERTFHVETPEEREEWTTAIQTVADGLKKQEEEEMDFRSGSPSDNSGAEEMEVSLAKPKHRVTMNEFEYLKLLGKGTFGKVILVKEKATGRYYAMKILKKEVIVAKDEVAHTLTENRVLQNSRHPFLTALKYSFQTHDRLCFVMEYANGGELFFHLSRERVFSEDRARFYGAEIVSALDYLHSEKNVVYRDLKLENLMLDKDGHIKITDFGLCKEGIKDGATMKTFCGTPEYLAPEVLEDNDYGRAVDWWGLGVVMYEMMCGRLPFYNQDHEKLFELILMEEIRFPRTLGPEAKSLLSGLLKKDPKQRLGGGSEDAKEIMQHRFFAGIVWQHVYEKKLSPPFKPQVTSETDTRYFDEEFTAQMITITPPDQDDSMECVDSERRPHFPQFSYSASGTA

[8] = target: Serine/threonine-protein kinase Nek6 (Homo sapiens) (UniProt Q9HC98); test: Inhibition of NEK6 assessed as residual activity at 0.1 uM by Cherenkov counting relative to control in presence of 50 uM ATP
Chain of Serine/threonine-protein kinase Nek6 (Homo sapiens) (Q9HC98 whole entry): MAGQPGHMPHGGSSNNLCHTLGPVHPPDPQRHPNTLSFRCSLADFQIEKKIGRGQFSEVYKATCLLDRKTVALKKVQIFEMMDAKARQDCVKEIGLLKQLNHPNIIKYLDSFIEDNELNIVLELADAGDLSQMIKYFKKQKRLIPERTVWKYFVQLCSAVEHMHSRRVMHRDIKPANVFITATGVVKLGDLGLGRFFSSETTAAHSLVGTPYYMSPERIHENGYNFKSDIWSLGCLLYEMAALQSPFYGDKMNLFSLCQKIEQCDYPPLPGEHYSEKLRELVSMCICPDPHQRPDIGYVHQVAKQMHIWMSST
How it was run: (§3)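 Single-concentration selectivity screen at 0.1 μM against a panel of 76 protein kinases. Each kinase was run at an ATP level approximating its Km for ATP. Output is mean residual activity as % of the control assay without compound, n = 3 ± SD.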

[9] = target: Fibroblast growth factor receptor 1 (Homo sapiens) (UniProt P11362); test: Inhibition of FGFR1 assessed as residual activity at 0.1 uM by Cherenkov counting relative to control in presence of 20 uM ATP
Chain of Fibroblast growth factor receptor 1 (Homo sapiens) (P11362 22-822 limits assumed): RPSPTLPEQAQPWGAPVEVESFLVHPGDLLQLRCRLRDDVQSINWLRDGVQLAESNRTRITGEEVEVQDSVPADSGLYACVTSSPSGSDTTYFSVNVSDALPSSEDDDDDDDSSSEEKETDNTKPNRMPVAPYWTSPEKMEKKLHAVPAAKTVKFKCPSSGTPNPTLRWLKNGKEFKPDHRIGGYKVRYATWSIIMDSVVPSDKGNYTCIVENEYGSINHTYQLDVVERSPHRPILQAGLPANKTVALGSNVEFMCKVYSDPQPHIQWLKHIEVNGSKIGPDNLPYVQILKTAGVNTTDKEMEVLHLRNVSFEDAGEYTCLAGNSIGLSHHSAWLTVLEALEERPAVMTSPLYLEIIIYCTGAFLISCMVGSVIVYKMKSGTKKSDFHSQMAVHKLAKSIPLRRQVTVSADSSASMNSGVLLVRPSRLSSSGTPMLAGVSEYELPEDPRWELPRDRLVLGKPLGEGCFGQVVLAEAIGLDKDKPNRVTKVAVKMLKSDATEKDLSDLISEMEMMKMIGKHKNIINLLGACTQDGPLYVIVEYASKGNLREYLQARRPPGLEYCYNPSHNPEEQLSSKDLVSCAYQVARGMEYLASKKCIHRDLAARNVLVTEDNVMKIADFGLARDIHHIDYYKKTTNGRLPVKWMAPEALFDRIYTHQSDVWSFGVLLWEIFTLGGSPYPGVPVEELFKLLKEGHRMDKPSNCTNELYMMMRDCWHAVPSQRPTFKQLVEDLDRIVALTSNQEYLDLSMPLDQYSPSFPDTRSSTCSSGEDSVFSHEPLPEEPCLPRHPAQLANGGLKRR
How it was run: (§4)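 Single-concentration screen at 0.1 µM across a panel of 76 protein kinases. Each kinase was run at an ATP concentration approximating its ATP Km. Results are % mean residual activity versus control assays without compound (n = 3 ± SD).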

[10] = Inhibition of AMPK assessed as residual activity at 0.1 uM by Cherenkov counting relative to control in presence of 50 uM ATP; how it was run: as §4
[11] = target: MAP kinase-interacting serine/threonine-protein kinase 2 (Homo sapiens) (UniProt Q9HBH9); test: Inhibition of MNK2 assessed as residual activity at 0.1 uM by Cherenkov counting relative to control in presence of 50 uM ATP; how it was run: as §3
Chain of MAP kinase-interacting serine/threonine-protein kinase 2 (Homo sapiens) (Q9HBH9 whole entry, looked up): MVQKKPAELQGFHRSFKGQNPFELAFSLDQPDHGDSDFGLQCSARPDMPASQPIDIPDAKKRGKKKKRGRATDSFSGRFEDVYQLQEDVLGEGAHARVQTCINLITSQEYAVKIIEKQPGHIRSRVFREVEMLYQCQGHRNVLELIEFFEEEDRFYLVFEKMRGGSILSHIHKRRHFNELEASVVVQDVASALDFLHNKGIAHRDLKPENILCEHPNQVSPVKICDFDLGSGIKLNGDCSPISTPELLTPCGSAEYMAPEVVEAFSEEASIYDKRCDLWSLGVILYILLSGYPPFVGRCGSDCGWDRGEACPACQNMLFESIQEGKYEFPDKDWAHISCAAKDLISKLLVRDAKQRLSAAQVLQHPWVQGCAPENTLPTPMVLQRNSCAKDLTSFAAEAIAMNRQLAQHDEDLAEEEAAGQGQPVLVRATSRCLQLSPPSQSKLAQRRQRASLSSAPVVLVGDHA

[12] = target: Serine/threonine-protein kinase pim-3 (Homo sapiens) (UniProt Q86V86); test: Inhibition of PIM3 assessed as residual activity at 0.1 uM by Cherenkov counting relative to control in presence of 20 uM ATP; how it was run: as §3

Chain of Calcium/calmodulin-dependent protein kinase type 1 (Homo sapiens) (Q14012 whole entry, looked up): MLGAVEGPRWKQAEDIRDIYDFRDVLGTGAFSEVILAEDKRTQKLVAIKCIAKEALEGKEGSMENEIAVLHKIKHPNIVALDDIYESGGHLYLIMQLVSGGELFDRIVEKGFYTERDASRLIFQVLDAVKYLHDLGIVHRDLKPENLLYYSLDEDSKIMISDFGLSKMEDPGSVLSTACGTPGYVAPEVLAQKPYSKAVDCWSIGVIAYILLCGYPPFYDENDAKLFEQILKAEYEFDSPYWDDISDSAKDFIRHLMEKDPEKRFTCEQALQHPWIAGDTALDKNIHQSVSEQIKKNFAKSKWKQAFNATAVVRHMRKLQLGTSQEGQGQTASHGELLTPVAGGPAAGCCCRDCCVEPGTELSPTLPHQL

Structure (SMILES) | Activity [1] [%] | Activity [2] [%] | Activity [3] [%] | Activity [4] [%] | Activity [5] [%] | Activity [6] [%] | Activity [7] [%] | Activity [8] [%] | Activity [9] [%] | Activity [10] [%] | Activity [11] [%] | Activity [12] [%]
CC(C)c1onc(-c2ccc(F)cc2)c1-c1ccncc1 | 75 | 107 | 60 | 96 | 131 | 81 | 94 | – | – | – | – | –
COc1ccc(/C=C/C(=O)Nc2cc(-c3[nH]c([S+](C)[O-])nc3-c3ccc(F)cc3)ccn2)c(OC)c1 (centres undefined) | – | – | – | – | – | – | – | 111 | 50 | 99 | 88 | 90
COc1ccc(/C=C/C(=O)Nc2cc(-c3[nH]c(SC)nc3-c3ccc(F)cc3)ccn2)c(OC)c1 | – | – | – | – | – | – | – | 90 | 50 | 92 | 85 | 81
CC(C)c1noc(-c2ccc(F)cc2)c1-c1ccncc1 | 76 | 107 | 89 | 98 | 114 | 78 | 94 | – | – | – | – | –
